Columns and labels:
[1] = tested on: Plasmodium berghei; test: Antimalarial activity against GFP-tagged Plasmodium berghei ANKA infected in NMRI mouse assessed as mouse survival at 30 mg/kg, po administered as single dose 24 hrs post infection measured 72 hrs post infection
[2] = molecular target: Cytochrome P450 2C9 (Homo sapiens, UniProt P11712); test: Inhibition of CYP 2C9; format: ADME
[3] = Cytotoxicity against human HeLa cells; format: cell-based; conditions: read-out: TC50 (the source's name)
[4] = in vitro; conditions: human, Caco-2
[5] = tested on: Plasmodium berghei; test: Antimalarial activity against GFP-tagged Plasmodium berghei ANKA infected in NMRI mouse assessed as mouse survival at 100 mg/kg, po administered as single dose 24 hrs post infection measured on day 30 post infection
[6] = Volume of distribution in male BALB/c mouse at 5 mg/kg, iv by LC/MS/MS analysis; format: ADME, organism-based; set-up: dose 5 mg/kg, route intravenous; conditions: in vivo
How it was run: (§1)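 Male Balb/c mice, n = 3 per group, dosed iv via lateral tail vein at 5 mg/kg and 2 mL/kg. Vehicle 2.5 mg/mL in 75% PEG300/25% DSW, filtered. Six serial retro-orbital blood samples up to 24 h, heparinized plasma. Plasma extracted with acetonitrile/methanol (3:1) plus internal standard for LC/MS/MS (positive ESI, MRM). Noncompartmental analysis.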

[7] = tested on: Mus musculus; test: Cmax in male BALB/c mouse at 20 mg/kg, po by LC/MS/MS analysis; format: ADME, organism-based; set-up: dose 20 mg/kg, route oral; conditions: in vivo
How it was run: (§2)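 Male Balb/c mice, n = 3 per group, given 20 mg/kg orally at 8 mL/kg. Vehicle 2.5 mg/mL in 75% PEG300/25% DSW, filtered. Six serial retro-orbital blood samples up to 24 h, heparinized plasma. Plasma extracted with acetonitrile/methanol (3:1) plus internal standard; LC/MS/MS quantitation by positive ESI MRM. Noncompartmental analysis; values normalized to 30 mg/kg. F = (AUCpo·dose iv)/(AUCiv·dose po).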

[8] = Cytotoxicity against Cricetulus griseus CHO cells; format: cell-based; conditions: chinese hamster, read-out: TC50 (the source's name)
[9] = molecular target: Voltage-gated inwardly rectifying potassium channel KCNH2 (Homo sapiens, UniProt Q12809)
[10] = tested on: Plasmodium berghei; test: Antimalarial activity against GFP-tagged Plasmodium berghei ANKA infected in NMRI mouse assessed as mouse survival at 30 mg/kg, po QD administered 24 hrs post infection for 3 days measured on day 30 post infection; format: functional
[11] = Half-life in male BALB/c mouse at 5 mg/kg, iv by LC/MS/MS analysis; format: ADME, organism-based; set-up: dose 5 mg/kg, route intravenous; conditions: in vivo
How it was run: as §1

[12] = Half life in male BALB/c mouse at 20 mg/kg, po by LC/MS/MS analysis; format: ADME, organism-based; set-up: dose 20 mg/kg, route oral; conditions: in vivo
How it was run: as §2

[13] = pampa
[14] = in vitro; conditions: human, Caco-2; remark: listed apart in the source
[15] = tested on: Salmonella typhimurium; test: Genotoxicity in Salmonella Typhimurium by Ames test; format: toxicity, organism-based; conditions: salmonella enterica subsp. enterica serovar typhimurium
[16] = in vitro; conditions: rat, microsomes
[17] = Selectivity index, ratio TC50 for human HuH7 cells to IC50 for Plasmodium falciparum; format: functional, Huh-7
[18] = Cytotoxicity against human 293T cells; format: cell-based; conditions: HEK-293T cells, read-out: TC50 (the source's name)
[19] = molecular target: Cytochrome P450 2D6 (Homo sapiens, UniProt P10635); test: Inhibition of CYP 2D6; format: ADME
[20] = molecular target: Cytochrome P450 3A4 (Homo sapiens, UniProt P08684); test: Inhibition of CYP 3A4; format: ADME
[21] = Cytotoxicity against human HuH7 cells; format: cell-based; conditions: Huh-7 cells, read-out: TC50 (the source's name)
[22] = Ratio of drug level in blood to plasma of male BALB/c mouse; format: ADME; conditions: blood and plasma
[23] = Selectivity index, ratio TC50 for human Hep2 cells to IC50 for Plasmodium falciparum; format: functional, HEp-2
[24] = Genotoxicity in micronucleus assessed as arrest at cytokinesis stage by micronucleus assay
[25] = tested on: Plasmodium falciparum; test: Antimalarial activity against Plasmodium falciparum W2 infected in human erythrocytes assessed as decrease in parasitemia after 72 hrs; format: functional, organism-based; conditions: W2, 72 h
[26] = Selectivity index, ratio TC50 for CHO cells to IC50 for Plasmodium falciparum; format: functional
[27] = Ratio of drug level in blood to plasma of female CD1 mouse; format: ADME; conditions: blood and plasma
[28] = molecular target: Cytochrome P450 2C19 (Homo sapiens, UniProt P33261); test: Inhibition of CYP 2C19; format: ADME
[29] = molecular target: T1, Cytochrome P450 1A2 (Homo sapiens, UniProt P05177); test: Inhibition of CYP 1A2; format: ADME
T1 sequence (P05177 whole entry): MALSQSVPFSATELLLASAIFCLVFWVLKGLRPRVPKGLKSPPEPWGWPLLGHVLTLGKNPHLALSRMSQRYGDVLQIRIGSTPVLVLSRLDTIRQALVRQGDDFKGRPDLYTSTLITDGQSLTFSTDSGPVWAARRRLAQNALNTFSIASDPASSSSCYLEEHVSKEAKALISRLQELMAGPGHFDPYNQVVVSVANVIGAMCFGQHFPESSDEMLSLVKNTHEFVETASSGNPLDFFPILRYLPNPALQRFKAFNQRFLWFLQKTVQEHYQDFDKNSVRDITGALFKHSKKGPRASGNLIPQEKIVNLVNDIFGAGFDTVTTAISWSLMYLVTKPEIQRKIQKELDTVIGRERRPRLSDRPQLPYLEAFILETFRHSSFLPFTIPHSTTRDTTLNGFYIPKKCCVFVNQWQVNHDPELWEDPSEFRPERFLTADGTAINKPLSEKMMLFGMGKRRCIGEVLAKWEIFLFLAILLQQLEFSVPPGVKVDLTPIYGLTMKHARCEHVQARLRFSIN

[30] = Selectivity index, ratio TC50 for mouse BAF3 cells to IC50 for Plasmodium falciparum; format: functional
[31] = Oral bioavailability in male BALB/c mouse at 20 mg/kg by LC/MS/MS analysis; format: ADME, organism-based; conditions: in vivo
How it was run: as §2

[32] = in vitro; conditions: human, microsomes
[33] = Clearance in male BALB/c mouse at 5 mg/kg, iv by LC/MS/MS analysis; format: ADME, organism-based; set-up: dose 5 mg/kg, route intravenous; conditions: in vivo
How it was run: as §1

[34] = tested on: Mus musculus; test: AUC (0 to infinity) in male BALB/c mouse at 20 mg/kg, po by LC/MS/MS analysis; format: ADME, organism-based, Plasma; set-up: time infinity, dose 20 mg/kg, route oral; conditions: in vivo
How it was run: as §2

[35] = Selectivity index, ratio TC50 for human 293T cells to IC50 for Plasmodium falciparum; format: functional
[36] = in vitro; conditions: mouse, microsomes
[37] = tested on: Plasmodium falciparum; test: Antimalarial activity against Plasmodium falciparum 3D7 infected in human erythrocytes assessed as decrease in parasitemia after 72 hrs; format: functional, organism-based; conditions: 3D7, 72 h
[38] = Tmax in male BALB/c mouse at 20 mg/kg, po by LC/MS/MS analysis; format: ADME, organism-based; set-up: dose 20 mg/kg, route oral; conditions: in vivo
How it was run: as §2

[39] = tested on: Plasmodium berghei; test: Antimalarial activity against GFP-tagged Plasmodium berghei ANKA infected in NMRI mouse assessed as reduction in parasitemia at 30 mg/kg, po administered as single dose 24 hrs post infection measured 72 hrs post infection; format: functional; set-up: scale not given: the % may be the effect or the level left
[40] = Cytotoxicity against mouse BAF3 cells; format: cell-based; conditions: read-out: TC50 (the source's name)
[41] = Selectivity index, ratio TC50 for human HeLa cells to IC50 for Plasmodium falciparum; format: functional
[42] = AUC (0 to infinity) in male BALB/c mouse at 5 mg/kg, iv by LC/MS/MS analysis; format: ADME, organism-based; set-up: time infinity, dose 5 mg/kg, route intravenous; conditions: plasma
How it was run: as §1

[43] = Cytotoxicity against human Hep2 cells; format: cell-based; conditions: HEp-2 cells, read-out: TC50 (the source's name)
[44] = Cmax in po dosed mouse; format: ADME, organism-based; set-up: route oral; conditions: in vivo
[45] = Aqueous solubility of the compound at pH 6.8; format: physicochemical; conditions: buffer

Sequence of Cytochrome P450 2C19 (P33261 whole entry): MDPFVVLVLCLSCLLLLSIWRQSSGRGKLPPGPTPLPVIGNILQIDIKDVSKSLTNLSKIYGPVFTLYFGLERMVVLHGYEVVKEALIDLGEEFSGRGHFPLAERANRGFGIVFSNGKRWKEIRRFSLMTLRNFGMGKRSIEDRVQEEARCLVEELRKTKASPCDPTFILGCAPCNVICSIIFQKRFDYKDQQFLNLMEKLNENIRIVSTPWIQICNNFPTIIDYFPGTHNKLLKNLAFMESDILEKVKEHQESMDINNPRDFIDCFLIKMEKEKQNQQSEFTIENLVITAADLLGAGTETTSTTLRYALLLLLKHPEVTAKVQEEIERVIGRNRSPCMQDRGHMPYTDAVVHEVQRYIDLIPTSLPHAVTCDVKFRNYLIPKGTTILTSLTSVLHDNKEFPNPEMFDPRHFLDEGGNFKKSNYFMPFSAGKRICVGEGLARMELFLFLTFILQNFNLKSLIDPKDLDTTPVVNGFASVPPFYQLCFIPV
Sequence of Cytochrome P450 2D6 (P10635 whole entry): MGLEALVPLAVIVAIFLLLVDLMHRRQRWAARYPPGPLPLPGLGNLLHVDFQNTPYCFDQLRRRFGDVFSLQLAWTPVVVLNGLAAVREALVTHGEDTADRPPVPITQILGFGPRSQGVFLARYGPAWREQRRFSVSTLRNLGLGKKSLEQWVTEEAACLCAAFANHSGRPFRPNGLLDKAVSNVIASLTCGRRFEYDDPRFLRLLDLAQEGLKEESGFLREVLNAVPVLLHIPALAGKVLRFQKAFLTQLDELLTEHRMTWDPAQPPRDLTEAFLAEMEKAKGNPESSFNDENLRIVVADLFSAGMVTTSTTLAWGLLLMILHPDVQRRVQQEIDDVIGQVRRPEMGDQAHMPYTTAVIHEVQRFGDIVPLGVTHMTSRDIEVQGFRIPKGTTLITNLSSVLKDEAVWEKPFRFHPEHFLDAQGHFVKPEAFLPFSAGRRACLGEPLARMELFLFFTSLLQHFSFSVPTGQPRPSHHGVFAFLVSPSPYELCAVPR
Sequence of Voltage-gated inwardly rectifying potassium channel KCNH2 (Q12809 whole entry): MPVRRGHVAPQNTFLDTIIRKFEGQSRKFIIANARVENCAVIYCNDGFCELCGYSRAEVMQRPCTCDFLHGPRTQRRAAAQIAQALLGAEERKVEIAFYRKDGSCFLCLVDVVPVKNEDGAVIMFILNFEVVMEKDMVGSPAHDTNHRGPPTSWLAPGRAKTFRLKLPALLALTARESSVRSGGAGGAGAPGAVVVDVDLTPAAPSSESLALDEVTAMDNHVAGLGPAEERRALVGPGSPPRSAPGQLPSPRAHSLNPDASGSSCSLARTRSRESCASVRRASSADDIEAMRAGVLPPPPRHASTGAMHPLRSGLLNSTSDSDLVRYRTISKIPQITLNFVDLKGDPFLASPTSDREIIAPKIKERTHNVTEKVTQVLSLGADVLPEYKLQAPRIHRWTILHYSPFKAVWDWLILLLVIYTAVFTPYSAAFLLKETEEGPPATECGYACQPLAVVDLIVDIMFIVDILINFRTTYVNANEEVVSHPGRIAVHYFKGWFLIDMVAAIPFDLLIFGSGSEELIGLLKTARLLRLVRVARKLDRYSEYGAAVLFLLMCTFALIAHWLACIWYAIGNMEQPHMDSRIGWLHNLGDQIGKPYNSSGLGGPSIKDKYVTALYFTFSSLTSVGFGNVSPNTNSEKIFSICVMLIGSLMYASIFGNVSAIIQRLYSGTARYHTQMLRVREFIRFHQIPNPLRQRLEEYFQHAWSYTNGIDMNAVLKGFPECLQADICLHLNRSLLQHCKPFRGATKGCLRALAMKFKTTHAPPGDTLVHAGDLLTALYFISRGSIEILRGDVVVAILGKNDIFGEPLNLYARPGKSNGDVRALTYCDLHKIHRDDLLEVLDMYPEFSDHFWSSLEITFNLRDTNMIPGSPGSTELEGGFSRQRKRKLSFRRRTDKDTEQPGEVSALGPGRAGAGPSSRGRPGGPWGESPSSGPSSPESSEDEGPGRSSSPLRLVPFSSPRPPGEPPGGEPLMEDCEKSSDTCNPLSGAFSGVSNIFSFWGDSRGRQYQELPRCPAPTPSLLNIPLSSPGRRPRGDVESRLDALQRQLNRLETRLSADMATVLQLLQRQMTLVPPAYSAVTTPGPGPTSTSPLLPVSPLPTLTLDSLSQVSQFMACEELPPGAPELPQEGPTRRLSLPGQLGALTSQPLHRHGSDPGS
Sequence of Cytochrome P450 3A4 (P08684 whole entry): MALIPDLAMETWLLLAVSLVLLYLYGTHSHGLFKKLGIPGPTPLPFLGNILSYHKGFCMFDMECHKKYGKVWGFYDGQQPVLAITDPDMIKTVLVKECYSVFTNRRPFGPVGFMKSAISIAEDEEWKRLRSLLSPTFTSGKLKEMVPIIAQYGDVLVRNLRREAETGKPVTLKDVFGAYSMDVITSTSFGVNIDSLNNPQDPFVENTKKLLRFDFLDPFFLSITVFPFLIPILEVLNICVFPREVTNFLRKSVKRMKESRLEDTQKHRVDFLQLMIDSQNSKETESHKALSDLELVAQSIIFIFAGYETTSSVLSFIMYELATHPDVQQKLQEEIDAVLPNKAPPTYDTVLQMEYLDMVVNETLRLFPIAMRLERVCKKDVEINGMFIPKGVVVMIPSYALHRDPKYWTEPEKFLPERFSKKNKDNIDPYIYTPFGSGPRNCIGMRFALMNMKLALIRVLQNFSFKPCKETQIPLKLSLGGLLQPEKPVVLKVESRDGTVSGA
Sequence of Cytochrome P450 2C9 (P11712 whole entry): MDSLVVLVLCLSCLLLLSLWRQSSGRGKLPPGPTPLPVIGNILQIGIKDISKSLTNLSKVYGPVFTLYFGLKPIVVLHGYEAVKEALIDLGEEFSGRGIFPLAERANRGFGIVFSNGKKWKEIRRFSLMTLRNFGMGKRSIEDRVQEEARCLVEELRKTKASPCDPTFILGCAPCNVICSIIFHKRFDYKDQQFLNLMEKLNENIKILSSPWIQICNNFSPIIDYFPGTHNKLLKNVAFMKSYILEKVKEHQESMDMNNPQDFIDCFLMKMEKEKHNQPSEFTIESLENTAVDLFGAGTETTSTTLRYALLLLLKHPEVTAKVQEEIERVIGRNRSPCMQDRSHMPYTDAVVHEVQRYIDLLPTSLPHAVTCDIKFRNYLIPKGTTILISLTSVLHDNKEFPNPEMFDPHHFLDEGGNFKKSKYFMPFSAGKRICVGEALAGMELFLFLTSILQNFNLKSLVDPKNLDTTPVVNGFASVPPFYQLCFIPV

Question: What does the source list for CC(C)(N)C(=O)N1CCn2c(nc(-c3ccc(F)cc3)c2Nc2ccc(F)c(F)c2)C1?
Answer: Survival [1]: 7.7 days; IC50 [2]: > 8.9 µM; CC50 [3]: > 12 µM; Papp A→B [4]: 0.14 ×10⁻⁶ cm/s; Survival [5]: 17 days; Vd [6]: 14 L/kg; Cmax [7]: 1940 nM; CC50 [8]: > 12 µM; IC50 [9]: 4.8 µM; Survival [10]: 17.7 days; half-life [11]: 462 min; half-life [12]: 462 min; permeability [13]: 86%; Papp B→A [14]: 1.03 ×10⁻⁶ cm/s; Activity [15]: Non-toxic; hepatic extraction ratio [16]: 0.12; Selectivity Index [17]: >100; CC50 [18]: > 12 µM; IC50 [19]: > 8.9 µM; IC50 [20]: > 8.9 µM; CC50 [21]: > 12 µM; blood plasma ratio [22]: > 1; Selectivity Index [23]: >100; Activity [24]: Non-toxic; IC50 [25]: 36 nM; Selectivity Index [26]: >100; blood plasma ratio [27]: > 1; IC50 [28]: > 8.9 µM; IC50 [29]: > 8.9 µM; Selectivity Index [30]: >100; bioavailability [31]: 76%; hepatic extraction ratio [32]: 0.39; clearance [33]: 27.7 mL/min/kg; AUC [34]: 31.758 µM·h; Selectivity Index [35]: >100; hepatic extraction ratio [36]: 0.17; IC50 [37]: 44 nM; Tmax [38]: 1.67 h; Activity [39]: 99.4%; CC50 [40]: > 12 µM; Selectivity Index [41]: >100; AUC(0-inf) [42]: 7 µM·h; CC50 [43]: > 12 µM

Question: Which IC50 [2] does the source give for NCC(=O)N1CCn2c(nc(-c3ccccc3)c2Nc2ccc3c(c2)OCO3)C1 here?
Answer: Its IC50 is over 10 µM.

Question: And the IC50 [9]?
Answer: Its IC50 is 19 µM.

Question: And the “Selectivity Index” value [17]?
Answer: Its value is over 20.

Question: And the Cmax [44]?
Answer: The Cmax was 320 nM.

Question: What about the IC50 [19] of the same molecule?
Answer: The IC50 was over 10 µM.

Question: And the IC50 [20]?
Answer: Its IC50 is over 10 µM.

Question: What about the CC50 [21] of the same molecule?
Answer: The CC50 was over 10 µM.

Question: What about the IC50 [25] of the same molecule?
Answer: Its IC50 is 97 nM.

Question: And the IC50 [28]?
Answer: The IC50 was over 10 µM.

Question: And the IC50 [29]?
Answer: The IC50 was over 10 µM.

Question: And the solubility [45]?
Answer: Its solubility is over 175 µM.

Question: What about the IC50 [37] of the same molecule?
Answer: The IC50 was 63 nM.

Question: What about the “Selectivity Index” value [41] of the same molecule?
Answer: Its value is over 20.

From ChEMBL document CHEMBL1800027, “Imidazolopiperazines: hit to lead optimization of new antimalarial agents” (J Med Chem, 2011)
